# Test results reported in paper PMC5598257 (Toxicology Reports, 2015).
# What was measured:
# [1] = Stability; assay type: physicochemical; settings: for Rate constants, K (×10^4): hydrolysis in phosphate buffer (D2O), pseudo-first-order
# Method in brief: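 DMPC was sonicated in D2O phosphate buffer (pH 5.0–8.0) at 30% power for 5 min, 10 s on/off. To 800 μl of buffer with or without vesicles (compound:DMPC 1:5), 15 μl of a 0.337 M CDCl3 stock of test compound was added. 1H NMR ran at 25 °C, 128 scans, 2 s relaxation delay, integrating the C6H signal. Single-point runs. Pseudo-first-order rate constants; inhibition ratio is K without/with DMPC.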
# [2] = system: MDA-MB-435s (human melanoma); test: In vitro cytotoxicity assay; assay type: cell-based; settings: MDA-MB-435s cells, 72 h, MTT
# Method in brief: (§1)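 Cells were grown in DMEM with 10% FBS and seeded at 1–2 × 10^4 per well, depending on the line. Test compound (free, or co-evaporated with DMPC 1:5 from chloroform) was added at once at 250, 50, 10, 2, 0.4 and 0.08 μM. Incubation ran 72 h at 37 °C, 5% CO2. Survival was read by MTT at OD 540 nm. Buffer-treated controls were on a separate plate. Triplicate runs; IC50 by curve fitting.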
# [3] = system: MCF-7 (human breast adenocarcinoma, estrogen-positive); test: In vitro cytotoxicity assay; assay type: cell-based; settings: MCF-7 cells, 72 h, MTT
# Method in brief: as §1
# [4] = system: H9C2 (rat myocardium); test: In vitro cytotoxicity assay; assay type: cell-based; settings: H9C2 normal cells, 72 h, MTT
# Method in brief: as §1
# [5] = aqueous solutions, base catalyzed hydrolysis to 5-fluorouracil; cited from earlier work
# [6] = system: C6 (rat glial tumor); test: In vitro cytotoxicity assay; assay type: cell-based; settings: C6 cells, 72 h, MTT
# Method in brief: as §1
# [7] = system: SH-SY-5Y (human neuroblastoma); test: In vitro cytotoxicity assay; assay type: cell-based; settings: SH-SY-5Y cells, 72 h, MTT
# Method in brief: as §1
SMILES,"Rate constants, K (×10^4) ([1]; pH 5.0, 25 °C)","Rate constants, K (×10^4) ([1]; pH 6.0, 25 °C)","Rate constants, K (×10^4) ([1]; pH 7.0, 25 °C)","Rate constants, K (×10^4) ([1]; pH 8.0, 25 °C)","Inhibition ratio, K1/K3 ([1]; pH 8.0, K of 1 alone over K of 1 with DMPC (3))","Time practically kept unharmed ([1]; phosphate buffer pH 5, without DMPC)","Time degradation completely prevented ([1]; with 2 (DMPC, 1:5), phosphate buffer, at decreasing pH)","IC50, concentration providing 50% cell killing effect [2]","IC50, concentration providing 50% cell killing effect [3]","IC50, concentration providing 50% cell killing effect [4]",pH of highest stability [5],"IC50, concentration providing 50% cell killing effect [6]","IC50, concentration providing 50% cell killing effect [7]"
"CCCCCCNC(=O)n1cc(F)c(=O)[nH]c1=O [compound 1, 1-hexylcarbamoyl-5-fluorouracil]",0 ×10^4,0.17 ×10^4,0.54 ×10^4,0.70 ×10^4,over 7,more than 14 h,≥ 2 days,no activity in vitro,no activity in vitro,not cardiotoxic,~4,,
"CCCCCCCCCCCCCC(=O)OC[C@H](COP(=O)([O-])OCC[N+](C)(C)C)OC(=O)CCCCCCCCCCCCC [compound 2, 1,2-dimyristoyl-sn-glycero-3-phosphocholine]",,,,,,,,,,,,no cytotoxic effect,no cytotoxic effect
